“Also recorded” adds a separate entry of the source. *1 amine or outer side, *2 acyl side, *3 side chain or, on linkers, in order; H or OH if unused. Where a SMILES comes first, the peptide text is derived from it. Bridges are numbered along the chain shown (N, C = ends). [ ]: non-standard residue; d: D form. The star is where a group is joined. pTerphenylCO(4''-OnC5H11) = CCCCCOc1ccc(-c2ccc(-c3ccc(C(=O)*)cc3)cc2)cc1; Orn(4R-OH,5R-OH) = O=C([C@H](C[C@@H](O)[C@@H](O)N[*:3])N[*:1])[*:2]; hTyr(3S-OH,4S-OH) = N[C@H](C(=O)O)[C@H](O)[C@@H](O)c1ccc(O)cc1; Pro(3S-OH,4S-Me) = C[C@H]1CN[C@H](C(=O)O)[C@H]1O; Hyp = O=C(O)[C@@H]1C[C@@H](O)CN1
Tests used:
Safety and tolerability = format: in vivo, human
Procedure, shortened: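 Safety population: all 19 patients aged 1 month to <2 years, with confirmed or high-risk invasive candidiasis, who received IV drug (3 mg/kg day 1, then 1.5 mg/kg daily, ≤1.1 mg/min, ≤35 days). Optional oral fluconazole was allowed after ≥10 days (confirmed cases) or ≥5 days (high-risk), to ≤49 days total. Treatment-emergent adverse events and all-cause mortality were recorded throughout the study and summarized descriptively.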

[1] = test system: invasive candidiasis, including candidemia (Candida species); test: Global response, relapse and microbiologic outcome in invasive candidiasis; format: in vivo, human
Procedure, shortened: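 Modified intent-to-treat patients (≥1 dose, microbiologically confirmed Candida infection) received IV drug: 3 mg/kg loading dose on day 1, then 1.5 mg/kg daily for ≤35 days. An optional switch to oral fluconazole (6–12 mg/kg/d, max 800 mg/d) was allowed after ≥10 days IV, to ≤49 days total. Global response was assessed at end of IV therapy, end of treatment, and week 2 and 6 follow-up. Relapse and new infection were also assessed. Analysis was descriptive.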

invasive candidiasis = details: cited from earlier work
[2] = PS80 plasma concentration in infants; format: in vivo, human; details: infants receiving anidulafungin formulated with PS80
[3] = safety population n = 19, all causalities, AEs up to 30 days after last dose

CCCCCOc1ccc(-c2ccc(-c3ccc(C(=O)N[C@H]4C[C@@H](O)[C@@H](O)NC(=O)[C@@H]5[C@@H](O)[C@@H](C)CN5C(=O)[C@H]([C@@H](C)O)NC(=O)[C@H]([C@H](O)[C@@H](O)c5ccc(O)cc5)NC(=O)[C@@H]5C[C@@H](O)CN5C(=O)[C@H]([C@@H](C)O)NC4=O)cc3)cc2)cc1 [anidulafungin] ({pTerphenylCO(4''-OnC5H11)}-[Orn(4R-OH,5R-OH)]T[Hyp][hTyr(3S-OH,4S-OH)]T[Pro(3S-OH,4S-Me)]; lactam 1-C)
Patients with treatment-related TEAEs (Safety and tolerability; 3 of 19 patients): 15.8% | Patients with severe TEAEs (Safety and tolerability; 7 of 19 patients): 36.8% | Patients with TEAEs of any causality (Safety and tolerability; 17 of 19 patients, safety population): 89.5% | Treatment-related deaths (Safety and tolerability; safety population n = 19): no treatment-related deaths occurred; also recorded: No deaths were considered related to anidulafungin | Incidence of TEAE: Device-related infection (Safety and tolerability; [3]): 1 (5.3) n (%) | Incidence of TEAE: Lower respiratory tract infection (Safety and tolerability; [3]): 1 (5.3) n (%) | Incidence of TEAE: Upper respiratory tract infection (Safety and tolerability; [3]): 1 (5.3) n (%) | Global response success rate at EOIVT ([1]; 11 of 16 patients, MITT, 1 month to <2 years): 68.8% | Patients achieving negative blood cultures ([1]; 15 of 16): 93.8% | Resistance to anidulafungin ([1]; Candida species): No resistance to anidulafungin was observed | Median time to first negative blood culture ([1]; MITT population): 3 days | Relapse or new infection ([1]; week 2 and week 6 follow-up visits): No patients relapsed or experienced new infection | Global response of success at EOIVT in adults (invasive candidiasis): 75.6%

polysorbate 80 [PS80]
Hepatotoxicity or PS80 accumulation [2]: No hepatotoxicity or PS80 accumulation was detected

OC(Cn1cncn1)(Cn1cncn1)c1ccc(F)cc1F [fluconazole]
TEAEs related to fluconazole (Safety and tolerability; 6 patients switched to oral fluconazole 6-12 mg/kg/d): No patients experienced TEAEs related to fluconazole
